# Bioassay records deposited in PubChem by several laboratories.
# Biofilm kill mix = mixtures killing C. albicans biofilm | C. albicans biofilm persisters + clotrimazole, fluorescence viability; primary screen in compound mixtures of four per well | 120,000 compounds, 0.02% hits | AID 1242 | inhibition, % at 7.6 µM;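 active = inhibition above 30.3% in the primary screen of four-compound pools, then above 30% when the compound was retested; inconclusive = passed the primary limit but could not be retested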;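 also: compounds exposed to preformed 24 h biofilms for 48 h; 0% = untreated biofilm control and 100% = clotrimazole plus chlorhexidine kill blank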
#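 Incubation: 24 h biofilm formation, then 48 h compound exposure, 37 °C | Material: C. albicans biofilms | Buffer or medium: RPMI/MOPS medium, pH 7.0 | Measured by: 2-h Alamar Blue fluorescence, 535/590 nm excitation/emission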
# ROMK primary = modulates human ROMK potassium channel activity; B-score at 10 µM; 130,000 compounds, 2% hits; Tet-inducible ROMK, thallium flux fluorescence; actives lie on both sides;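 active = signal ratio slope over the read window, or its plate-corrected B-score, at least 3 SD from the plate mean, either direction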;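 also: B-score of the F/F0 ratio slope over 7 to 12 s after thallium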
# Target sequence (P48048 whole entry, looked up): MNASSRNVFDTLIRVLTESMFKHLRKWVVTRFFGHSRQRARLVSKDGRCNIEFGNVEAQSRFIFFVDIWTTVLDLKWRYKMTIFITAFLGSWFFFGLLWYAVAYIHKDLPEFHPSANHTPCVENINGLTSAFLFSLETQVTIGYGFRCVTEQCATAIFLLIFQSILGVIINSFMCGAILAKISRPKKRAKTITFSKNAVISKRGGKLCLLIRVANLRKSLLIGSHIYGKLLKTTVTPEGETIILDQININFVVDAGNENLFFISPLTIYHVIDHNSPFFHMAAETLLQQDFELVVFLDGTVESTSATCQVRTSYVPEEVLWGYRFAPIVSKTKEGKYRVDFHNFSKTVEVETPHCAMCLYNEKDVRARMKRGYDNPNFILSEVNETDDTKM
# ROMK retest = confirmation of human ROMK potassium channel modulators. shares compounds with ROMK primary. ROMK thallium flux, fluorescence ratio; active compounds read low. normalized thallium flux (F/F0 slope) at 10 µM. 3,000 compounds, 54% hits;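 active = Flux at 10 µM at least 3 SD below or above vehicle control mean in one or both replicates; inconclusive = no clear call, values can overlap the other calls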
# An asterisk follows results filed as active; ? = inconclusive; . = no result given. Only a selection was taken, and hits are over-represented in it overall.
SMILES,Biofilm kill mix,ROMK primary,ROMK retest
C=CCn1c(C)c(C(C)=O)c(N2CCN(C(c3ccccc3)c3ccccc3)CC2)nc1=S,11,-0.039,.
CC(=O)/C(C#N)=C1\NC(=O)C(Cc2ccccc2C)S1 (configuration not stated),25,0.058,.
CCS(=O)(=O)CCSC1OC(COC(C)=O)C(OC(C)=O)C(OC(C)=O)C1OC(C)=O (configuration not stated),16,0.28,.
O=C(O)Cc1cn(Cc2ccc(F)cc2)c2ccccc12,10,0.024,.
CCOC(=O)C1CCCN(C(=O)c2cn(CC)c(=O)c3cc(OC)c(OC)cc23)C1 (configuration not stated),.,.,0.073
O=C(Cc1ccc([N+](=O)[O-])cc1)N1CCCCCC1,6,-0.94,.
COc1cc(CN(C)Cc2ccccc2)cc(OC)c1O,.,0.022,.
Cc1ccc(Cl)cc1NC(=S)N(Cc1ccccc1)Cc1cccnc1,-5,0.92,.
CC(C)=NNc1nc2c(c(=O)[nH]c(=O)n2C)n1CCc1ccccc1,15,-1.7*,0.073
O=C1C2CCCCN2C(=O)N1CCN1CCN(c2ccc([N+](=O)[O-])cc2)CC1 (configuration not stated),.,-2.8*,0.047*
Cc1ccc(C)c(N2CCN(S(=O)(=O)c3ccc4[nH]c(=O)c(=O)[nH]c4c3)CC2)c1,.,3.9*,?
CCC(=Cc1ccc(CC)cn1)CC,8,.,.
CN1C(C(=O)NCc2cccc(C(F)(F)F)c2)CC2Cn3c(nc4cc(Cl)c(Cl)cc43)C21 (configuration not stated),1,.,.
O=c1cc(Cn2ccnc2)c2cc3c(cc2o1)CCC3,.,-0.58,.
COc1cccc(-c2nnc(SCC(=O)Nc3cc(C)ccc3OC)n2N)c1,.,.,?
CN(CCC#N)C(=O)COC(=O)c1ccc(Cl)c(S(=O)(=O)N(C)c2ccccc2)c1,2,.,.
CC(c1nnc(SCC(=O)Nc2cccnc2Cl)n1Cc1ccccc1)N(C)C (configuration not stated),19,-0.54,.
COc1cccc2cc(-c3nc(-c4cccs4)cs3)c(=O)oc12,.,-1.9,.
CCN(CC)CCCN(C(=O)c1ccco1)c1nc(-c2ccc(C)cc2)cs1,23,-3.5*,0.057*
O=C(N/N=C/c1coc2ccccc2c1=O)c1cn(-c2ccccc2)nc1-c1ccc(F)cc1,5,0.69,.
COc1ccc(Nc2nccc(N(C)C)c2C#N)cc1,14,0.64,.
Cc1ccc(C2C(C(=O)c3cccs3)=C(O)C(=O)N2c2nnc(C)s2)cc1 (configuration not stated),10,-2.3,0.052*
S=C(CN1CCCC1=S)NCCc1ccccc1,20,.,0.078
O=C(NCCCO)C(=O)NCc1ccccn1,7,0.23,.
CCN(CC)S(=O)(=O)c1ccc(C)c(NC(=O)Cn2cnc3cc([N+](=O)[O-])ccc3c2=O)c1,5,2.9*,?
SMILES,Biofilm kill mix,ROMK primary,ROMK retest
COc1ccc(C2OC(=O)CC2C(=O)NCc2ccc(Cl)cc2)cc1OC (configuration not stated),6,-0.0018,.
C=CCn1c2ccccc2c2nnc(SCN3C(=O)c4ccccc4C3=O)nc21,.,-0.26,.
O=C(C1CC1)N1CCc2cc(S(=O)(=O)NC3CCN(Cc4ccccc4)CC3)ccc21,.,-0.3,.
COc1ccc(NC(=O)/C(C#N)=C/c2ccc(Sc3nncn3C)c([N+](=O)[O-])c2)cc1,2,-6.5*,0.036*
COc1cc(/C=N/NC(=S)NC2CC3CC2C2C=CCC32)ccc1O (configuration not stated),17,.,.
COc1cccc2sc(NN)nc12,12,0.26,.
O=c1c([N+](=O)[O-])cc(C(F)(F)F)cn1Cc1c(Cl)cccc1Cl,.,.,0.073
CCOC(=O)N1CCN(C(=O)COc2cccc3c2CCN(Cc2ccccc2C)C3=O)CC1,9,.,.
O=C(Nc1ccccc1C(=O)NC(Cc1ccccc1)C(=O)NC1CCCCC1)c1ccccc1 (configuration not stated),20,0.29,.
COc1ccc(C=O)c(OC)c1,17,0.26,.
Cc1c(Nc2cc(Cl)c3nonc3c2[N+](=O)[O-])c(=O)n(-c2ccccc2)n1C,6,-4.4*,0.04*
Cc1ccc(C(=O)N2C(CC(=O)Nc3ccc(Cl)cc3)C(=O)NC3CCCCC32)cc1 (configuration not stated),3,.,0.067*
Nn1cnc2scc(-c3cccs3)c2c1=O,6,-1.3,.
CC(=O)O/C(=C\c1cn(C(C)=O)c2ccccc12)C(=O)O,13,0.63,.
COc1cc(/C=N/NC(=O)C2CCN(CC(O)COCc3ccccc3)CC2)ccc1O (configuration not stated),-1,-0.05,.
CC1(C)Cc2c(C#N)c(N3CCN(C(=O)c4ccco4)CC3)nc(-c3ccco3)c2CS1,.,2,.
Cc1ccccc1OCCSCc1nc2ccccc2[nH]1,4,0.19,.
CCCCN(C)S(=O)(=O)c1ccc(C(=O)Nc2nnc(-c3ccco3)o2)cc1,9,3.2*,0.091
COc1ccc(N/C=C2\C(=O)CCc3c2oc2cc(Cl)c(O)c(Cl)c32)cc1,9,.,0.064*
CCOC(=O)NC(=O)/C(C#N)=C(/C)N(C)C,15,-0.67,.
Cc1ccc(C)c(NC(=O)CSc2nnc(-c3ccccc3)n2N)c1,.,-0.098,.
CCCCNC(=O)CC1C(=O)N(Cc2ccccc2)C(C)c2nc3ccccc3n21 (configuration not stated),.,0.024,.
C/C(=N/NC(=O)COc1cc(C)ccc1C(C)C)C(=O)O,14,1.1,.
CCn1cc(/C=N/N=C2\CCC3C4CCc5cc(O)ccc5C4CC[C@]23C)c(C)n1 (some centres not stated),.,0.11,.
COC(=O)c1ccccc1-c1ccc(/C=N/Nc2nc(N3CCCC3)nc(N3CCCC3)n2)o1,15,.,?
SMILES,Biofilm kill mix,ROMK primary,ROMK retest
Nc1nc(SCc2ccc(Cl)cc2Cl)nc2nc3c(cc12)CCCC3,-8,-0.0066,.
O=C1c2cccc(OCC(=O)N3N=C(c4cccs4)CC3c3ccc(F)cc3)c2CCN1Cc1cccnc1 (configuration not stated),6,.,.
CCN(CC)c1c([N+](=O)[O-])c(=O)n(C)c2ccccc12,14,-0.83,.
Cc1sc(C(=O)Nc2ccc3ccccc3c2)cc1CC(=O)O,19,0.6,.
CCCCNC(=O)/C(C#N)=C/c1ccc(F)cc1F,-3,-7.8*,0.046*
COc1ccc(-c2cc(C(=O)Nc3cc(C)on3)no2)cc1OC,12,-0.75,.
CCOCCCNC(=O)/C(C#N)=C/c1ccc(C)o1,13,-0.15,.
O=C1c2ccccc2NC(c2ccc(-c3cccc([N+](=O)[O-])c3)o2)N1O (configuration not stated),8,-3.6*,0.061*
CC(NC(=O)CSc1nnc(-c2cccc(S(=O)(=O)N3CCCCC3)c2)o1)C12CC3CC(CC(C3)C1)C2 (configuration not stated),.,-3.8*,0.066*
O=C(NC(=S)NCc1cccnc1)c1cc2ccccc2o1,0,-0.71,.
O=C(NNC(=S)Nc1ccccc1)c1ccncc1,.,-0.13,.
CNC1=C(N(C(C)=O)c2ccc(Br)cc2)C(=O)c2ccccc2C1=O,14,-1.3,.
Cc1ccccc1NS(=O)(=O)c1ccc2[nH]c(=O)[nH]c2c1,0,0.16,.
COc1ccc2c(c1)[nH]c1c(N3CCN(Cc4ccc5c(c4)OCO5)CC3)ncnc12,.,-1.7,.
NC(=O)C1CCN(CC(=O)Nc2ccccc2Sc2ccc(Cl)cc2)CC1,14,.,.
CCC(CC)C(=O)Nc1c2cnn(-c3ccccc3)c2nc(=O)n1-c1ccccc1,.,-5*,0.052*
